The values below come from PubChem BioAssay AID2805 (Sanford-Burnham Center for Chemical Genomics, 2010).

Out of some 330,000 compounds screened, about 780 (0.24%) were called active.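 The calls were made as follows: active = activation factor of at least 2 at 20 µM; inactive = the rest.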 For the sample, actives were picked, then their nearest neighbours and some compounds at random.

In this assay the test system is intestinal alkaline phosphatase [Mus musculus]. The experiment in a line: activators of mouse IAP, primary screen, biochemical, luminescence, uHTS (AID 2805). As to conditions: muIAP, CDP-Star luminescence, 30 min; at 10 µM; hits give high values; 1 = vehicle-only enzyme signal, 0 = enzyme-free wells. Summed up:
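also added = chemiluminescent substrate CDP-Star | test system = mouse IAP enzyme | signal = chemiluminescence readout | compound = DMSO-dissolved test compounds | incubation = 30 min at room temperature | benchmarks = DMSO wells, no-enzyme wells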
Regarding `Cc1cc(Cl)nc(NC(=O)Nc2cccc(Cl)c2)n1`, the activation factor was 0.931 (inactive).

Regarding `CCc1ccc(NC(=O)NC(C)c2ccc3c(c2)OCO3)cc1` (configuration not stated), the activation factor was 2.38 (active).

Take `Cc1ccc(NC(=O)COC(=O)C2CC2)cc1S(=O)(=O)N1CCOCC1`: the activation factor is 1.01 (inactive).

With `CCOC(=O)c1cccc(NC(=O)CN(c2ccc(C)cc2)S(=O)(=O)c2c(C)noc2C)c1`, the activation factor was 1.37 (inactive).

With `COc1cc(NC(=S)NCCSc2ccc(C)cc2)cc(OC)c1`, the activation factor is 2.86 (active).

In the case of `Cc1noc(C)c1S(=O)(=O)N(CC(=O)NCc1ccc(Cl)cc1)c1ccc2c(c1)OCO2`, the activation factor was 1.12 (inactive).

`CCN1CCN(C(=O)c2cc3cc4ccc(OC)cc4nc3s2)CC1`: the activation factor was 1.07 (inactive).

As for `COc1ccc(S(=O)(=O)NCC(=O)NC2CC2)cc1OC`, the activation factor was 0.966 (inactive).

`O=C(C1=C[C@H](c2ccc(C(F)(F)F)cc2)C[C@H](OCc2ccc(CO)cc2)O1)N1CCN(Cc2ccccc2)CC1`: the activation factor was 1.05 (inactive).

With `COc1ccc(CCNC(=O)C2CCCN(Cc3nc(-c4cccc(Cl)c4)oc3C)C2)cc1OC` (configuration not stated), the activation factor is 0.883 (inactive).

With `COCCn1c(C)cc(C(=O)CN2c3cccc4cccc(c34)S2(=O)=O)c1C`, the activation factor was 1.06 (inactive).

In the case of `Cc1noc(C)c1S(=O)(=O)N(CC(=O)Nc1ccc2c(c1)OCCO2)c1ccc(C(C)C)cc1`, the activation factor is 2.03 (active).

As to `Fc1ccccc1COc1ccccc1CNCc1ccncc1`, the activation factor was 0.935 (inactive).

For `CC(C)c1ccc(NC(=O)NC2CCCCC2)cc1`, the activation factor is 1.77 (inactive).

Turning to `Cc1ccc(C)c(S(=O)(=O)N2CCCOC2CNC(=O)C(=O)NC2CCCCC2)c1` (configuration not stated), the activation factor was 1.04 (inactive).

In the case of `CCc1cccc(CC)c1NC(=S)NCc1ccc2[nH]c(C)cc2c1`, the activation factor is 1.06 (inactive).

As to `COCCNC(=O)c1ccc(S(=O)(=O)c2ccc(Cl)cc2)c(NC(C)=O)c1`, the activation factor was 0.896 (inactive).

With `CC(C)CNC(=S)Nc1ccc(F)cc1`, the activation factor is 1.15 (inactive).

Consider `Cc1c(Cl)cccc1NC(=O)Nc1ccc(C(=O)N2CCCC2)cc1`, for which the activation factor is 2 (active).

As for `Cc1cccc(NC(=S)NCc2ccc3[nH]c4c(c3c2)CCCC4)c1`, the activation factor was 2.55 (active).

As to `CC(=O)c1cccc(NC(=O)N2CCCC2C(=O)NCCC(C)C)c1` (configuration not stated), the activation factor was 0.988 (inactive).

Consider `Cc1cccc(NC(=S)Nc2ccc(Cl)c(Cl)c2)c1`, for which the activation factor is 1.16 (inactive).

In the case of `Cc1ccc(NC(=S)NCc2ccccc2Cl)c(C)c1`, the activation factor was 1.27 (inactive).

Consider `O=C(CN1CCC(NC(=O)Nc2ccccc2)CC1)Nc1cccc([N+](=O)[O-])c1`, for which the activation factor was 1.02 (inactive).

For the compound `COc1cccc(NC(=O)C2CCCN2C(=O)OCc2ccccc2)c1` (configuration not stated), the activation factor was 0.929 (inactive).

With `COCCNC(=O)CCCN1C(=O)c2ccccc2Sc2ncccc21`, the activation factor was 1.03 (inactive).

Turning to `CCCSc1ccc([C@H]2N[C@@](Cc3ccccc3)(C(=O)OC)[C@H]3C(=O)N(C)C(=O)[C@@H]23)cc1`, the activation factor was 1.04 (inactive).

As for `COc1cc(CN2CCN(Cc3ccc(C)cc3)CC2)c([N+](=O)[O-])cc1OC`, the activation factor was 0.893 (inactive).

In the case of `CN(C)S(=O)(=O)c1cccc(NC(=S)N/N=C/C(=O)c2ccccc2)c1`, the activation factor is 0.778 (inactive).

As to `C/C(=N\Nc1nc2ccccc2[nH]1)c1cccs1`, the activation factor was 1.07 (inactive).

For `O=C(CN1CCC(O)(c2cccc(C(F)(F)F)c2)CC1)NCCc1ccccc1`, the activation factor was 0.933 (inactive).

`COC(=O)c1ccc(NC(=O)Nc2ccc(C)cc2)cc1`: the activation factor is 2.13 (active).

Consider `FC(F)(F)Oc1ccc(NC(=S)NCc2ccccc2)cc1`, for which the activation factor was 1.66 (inactive).

In the case of `CN(Cc1ccccc1)C(=O)COC(=O)/C=C/c1ccc2c(c1)OCO2`, the activation factor was 0.965 (inactive).

Regarding `Cc1ccccc1NC(=O)COc1cccc2c1CCNC2=O`, the activation factor is 0.912 (inactive).

Turning to `CC(=O)N1CCN(CC(=O)Nc2ccc(C)c(F)c2)CC1`, the activation factor is 1.06 (inactive).

On to `O=C1C2CCCN2C(=O)N1CCCCN1CCN(c2cccc(C(F)(F)F)c2)CC1` (configuration not stated), for which the activation factor is 0.942 (inactive).

For the compound `CCn1cc(CN2CCC(C(=O)Nc3cccc(-c4cccc(Cl)c4)c3)CC2)c(C)n1`, the activation factor is 3.39 (active).

Turning to `O=S(=O)(NCCCc1ccccc1)c1ccc(Br)cc1`, the activation factor was 1.03 (inactive).

As for `COc1cccc(N(C(=O)c2ccn[nH]2)C2(C(=O)Nc3c(C)cccc3C)CCCCC2)c1`, the activation factor is 3.3 (active).

Regarding `COc1ccc(C(C(=O)NC2CCCC2)N(CCCO)C(=O)Cn2nnc(-c3ccc(C)o3)n2)cc1` (configuration not stated), the activation factor is 1.05 (inactive).

As for `S=C(NCC1COc2ccccc2O1)Nc1ccc(Br)cc1` (configuration not stated), the activation factor is 3.2 (active).

With `CN(CC(=O)N1CCN(c2ccccc2)CC1)S(=O)(=O)c1cccs1`, the activation factor was 0.929 (inactive).

Consider `O=C(NC1CCCC1)C1CCN(C(=O)Nc2cccc(Cl)c2)CC1`, for which the activation factor was 1.03 (inactive).

With `O=C(O)c1cc(S(=O)(=O)Nc2ccc3cn[nH]c3c2)ccc1Br`, the activation factor is 0.965 (inactive).

Take `C/C(CC(=O)Nc1cccc(F)c1)=N\NC(=O)C(=O)NC1CCCCC1`: the activation factor was 0.807 (inactive).

Turning to `COc1c(O)cccc1-c1nnn(CCC(=O)OCC(=O)c2ccccc2)n1`, the activation factor was 0.984 (inactive).

Turning to `CC(C)c1cc(C(N)=O)c(NC(=O)c2cccc(COc3ccc(Br)cc3)c2)s1`, the activation factor was 0.925 (inactive).

Turning to `CS(=O)(=O)Nc1ccc(C(=O)N2CCCC2)cc1`, the activation factor is 0.947 (inactive).

`O=C(NCCOc1ccccc1F)Nc1ccc(Br)cc1`: the activation factor is 2.2 (active).

As for `CCc1nn(CCCC(=O)NC(C)c2ccccc2)c(=O)c2cc3occc3n12` (configuration not stated), the activation factor is 0.908 (inactive).

With `Cc1ccoc1C(=O)Nc1cccc(Oc2ccccc2)c1`, the activation factor is 0.9 (inactive).

Turning to `CCC(=O)N1c2ccccc2NC2=C(C(=O)CCC2)C1c1ccco1` (configuration not stated), the activation factor is 1.01 (inactive).

`N#Cc1c(C(F)(F)F)cc(-c2cccs2)nc1N1CCCCC1`: the activation factor was 1.01 (inactive).

With `O=C1CCC(C(=O)N2CCC(O)(c3ccccc3)CC2)CN1CCc1ccccc1` (configuration not stated), the activation factor is 0.942 (inactive).

`COc1cccc(-c2cccc(NC(=O)C3CCN(C4CCC4)CC3)c2)c1`: the activation factor is 1.01 (inactive).

Consider `Cc1c(Cl)cccc1NC(=S)NCc1ccc2c(c1)OCO2`, for which the activation factor was 1.41 (inactive).

Regarding `CCNS(=O)(=O)c1ccc(NC(=O)Nc2cccc(C(F)(F)F)c2)cc1`, the activation factor was 2.22 (active).

As to `CCOC(=O)c1sc(NC(=O)CSc2nc(O)c(Cc3ccccc3)c(=O)[nH]2)nc1C`, the activation factor was 0.914 (inactive).

On to `CN(c1ccccc1)S(=O)(=O)c1cccc(NC(=O)Cc2ccc(Cl)cc2)c1`, for which the activation factor was 1.55 (inactive).

As to `Cc1cc(=O)[nH]c(Nc2cccc(Br)c2)n1`, the activation factor is 1.07 (inactive).

In the case of `Cc1cccc(NC(=S)NC23CN4CN(CN(C4)C2)C3)c1`, the activation factor is 0.962 (inactive).
